Article PMC2728397 (The Journal of Cell Biology, 2009)

How the values were obtained:
thymocytes (Bim level) = assay: Bim expression in thymocytes; format: cell-based, mouse; details: mutant and WT thymocytes; Western blot
Bcl-2 = assay: Coimmunoprecipitation from thymocyte lysates, Bcl-2; format: binding, mouse; details: 1% Triton X-100 buffer, pH 7.4, anti-Bim 3C5
Procedure, shortened: (§1)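 Thymocytes came from WT and Bim BH3-replacement knockin mice. Cells were lysed in 20 mM Tris pH 7.4, 135 mM NaCl, 1.5 mM MgCl2, 1 mM EGTA, 10% glycerol, 1% Triton X-100 and protease inhibitors. Bim was immunoprecipitated with rat mAb 3C5 (N-terminal epitope, all isoforms and mutants). Partners were shown by SDS-PAGE/Western blot with ECL: hamster mAb 3F11 (Bcl-2), rabbit polyclonals (Bcl-xL, Mcl-1).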

Mcl-1 = assay: Coimmunoprecipitation from thymocyte lysates, Mcl-1; format: binding, mouse; details: 1% Triton X-100 buffer, pH 7.4, anti-Bim 3C5
Procedure, shortened: as §1

Bcl-xL = assay: Coimmunoprecipitation from thymocyte lysates, Bcl-xL; format: binding, mouse; details: 1% Triton X-100 buffer, pH 7.4, anti-Bim 3C5
Procedure, shortened: as §1

| Molecule | Bim expression (thymocytes (Bim level)) | coimmunoprecipitation with Bcl-2 (Bcl-2) | coimmunoprecipitation with Mcl-1 (Mcl-1) | coimmunoprecipitation with Bcl-xL (Bcl-xL) |
| --- | --- | --- | --- | --- |
| C[C@H](CCC(=O)O)C[C@H](C)C[C@H](C)C(=O)/C=C(\O)[C@H](C)C[C@H](C)C/C=C/[C@@H](C)[C@@H](O)[C@@H](C)[C@@H](O)C[C@@H]1CC[C@@](C)([C@H]2CC[C@@](C)([C@@H](C)O)O2)O1 [ionomycin] | increased Bim expression comparably in both the mutant and WT thymocytes | – | – | – |
| WT Bim: wild-type Bim protein in thymocyte lysates (protein) MAKQPSDVSSECDREGGQLQPAERPPQLRPGAPTSLQTEPQGNPDGEGDRCPHGSPQGPLAPPASPGPFATRSPLFIFVRRSSLLSRSSSGYFSFDTDRSPAPMSCDKSTQTPSPPCQAFNHYLSAMASIRQSQEEPEDLRPEIRIAQELRRIGDEFNETYTRRVFANDYREAEDHPQMVILQLLRFIFRLVWRRH | – | bound all of these prosurvival proteins | bound all of these prosurvival proteins | bound all of these prosurvival proteins |
